Results reported in ChEMBL document CHEMBL1151323, “Use of on-flow LC/1H NMR for the study of an antioxidant fraction from Orophea enneandra and isolation of a polyacetylene, lignans, and a tocopherol derivative” (J Nat Prod, 1998).
Calls of active or inactive are those of the source. The calls are words filed in the database; no cut-off is given here.

Legend:
[1] = Antioxidant activity against beta-carotene assessed as inhibition of bleaching at 10 ug; type: functional
Summary of the method: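 Silica gel 60 F254 TLC plates developed in petroleum ether–EtOAc (1:2), then dried and sprayed with 0.05% β-carotene in CHCl3. Plates were kept under UV 254 nm until the background discolored. Inhibition of bleaching was read on the plate.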

[2] = DPPH radical scavenging activity at 10 ug by TLC autographic assay; type: functional
Summary of the method: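 TLC autography on silica gel 60 F254 plates developed in petroleum ether–EtOAc (1:2), dried, then sprayed with 0.2% DPPH in MeOH. Plates were read 30 min after spraying; active zones show as yellow spots on a purple background.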

[3] = system: Cladosporium cucumerinum; assay: Antifungal activity against Cladosporium cucumerinum at 20 ug; type: functional, organism-based
[4] = system: Cladosporium cucumerinum; assay: Antifungal activity against Cladosporium cucumerinum at 10 ug; type: functional, organism-based
[5] = system: Cladosporium cucumerinum; assay: Antifungal activity against Cladosporium cucumerinum at 40 ug; type: functional, organism-based
[6] = DPPH radical scavenging activity at 10 ug by TLC autographic assay

Row | SMILES | Activity [1] | Activity [2] | Activity [3] | Activity [4] | Activity [5] | Activity [6]
1 | COc1ccc([C@H]2OC[C@@H]3[C@H]2CO[C@H]3c2ccc(OC)c(OC)c2)cc1OC | Active | Active | Active |  |  | 
2 | Clc1ccc(COC(Cn2ccnc2)c2ccc(Cl)cc2Cl)c(Cl)c1 (centres undefined) |  |  |  | Active |  | 
3 | COc1ccc([C@@H]2OC[C@@H]3[C@H]2CO[C@H]3c2ccc(OC)c(OC)c2)cc1OC | Active | Active | Active |  |  | 
4 | COc1cc([C@@H]2OC[C@@H]3[C@H]2CO[C@@H]3c2ccc(OC)c(OC)c2)ccc1O | Active | Active | Active |  |  | 
5 | C/C(=C/CC/C(C)=C/CCC1(C)CCc2cc(O)cc(C)c2O1)C(=O)O (centres undefined) | Active | Active |  |  | Active | Active
